Calls of active or inactive are those of the source. The rule behind the calls is not given here.
Assays:
[1] = target: Homeodomain-interacting protein kinase 1 (Homo sapiens) (UniProt Q86Z02); experiment: Inhibition of HIPK1 (unknown origin) assessed as residual activity at 50 uM relative to control
Procedure, shortened: (§1)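 Selectivity profiling against a panel of 44 human kinases. For each kinase, ATP was set to that kinase's Km. Values are residual activity in duplicate assays.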

[2] = target: Tyrosine-protein kinase Lyn (Homo sapiens) (UniProt P07948); experiment: Inhibition of LYN (unknown origin) assessed as residual activity at 50 uM relative to control; procedure, shortened: as §1
[3] = target: Epidermal growth factor receptor (Homo sapiens) (UniProt P00533); experiment: Inhibition of EGFR (unknown origin) assessed as residual activity at 50 uM relative to control; procedure, shortened: as §1
[4] = target: Serine/threonine-protein kinase PAK 2 (Homo sapiens) (UniProt Q13177); experiment: Inhibition of PAK2 (unknown origin) assessed as residual activity at 50 uM relative to control; procedure, shortened: as §1
[5] = target: Serine/threonine-protein kinase Chk2 (Homo sapiens) (UniProt O96017); experiment: Inhibition of CHK2 (unknown origin) assessed as residual activity at 50 uM relative to control; procedure, shortened: as §1
[6] = target: Glycogen synthase kinase-3 beta (Homo sapiens) (UniProt P49841); experiment: Inhibition of GSK3beta (unknown origin) assessed as residual activity at 50 uM relative to control; procedure, shortened: as §1
[7] = target: Fibroblast growth factor receptor 1 (Homo sapiens) (UniProt P11362); experiment: Inhibition of FGFR1 (unknown origin) assessed as residual activity at 50 uM relative to control; procedure, shortened: as §1
[8] = target: Calcium/calmodulin-dependent protein kinase type 1 (Homo sapiens) (UniProt Q14012); experiment: Inhibition of CAMK1 (unknown origin) assessed as residual activity at 50 uM relative to control; procedure, shortened: as §1
[9] = target: Serine/threonine-protein kinase pim-1 (Homo sapiens) (UniProt P11309); experiment: Inhibition of PIM1 (unknown origin) assessed as residual activity at 50 uM relative to control; procedure, shortened: as §1
[10] = target: T1, Casein kinase II subunit alpha (Homo sapiens, UniProt P68400); experiment: Mixed-type inhibition of recombinant human GST-tagged CK2alpha in presence of ATP by Lineweaver-Burk plot analysis
Target sequence in this assay (P68400 whole entry): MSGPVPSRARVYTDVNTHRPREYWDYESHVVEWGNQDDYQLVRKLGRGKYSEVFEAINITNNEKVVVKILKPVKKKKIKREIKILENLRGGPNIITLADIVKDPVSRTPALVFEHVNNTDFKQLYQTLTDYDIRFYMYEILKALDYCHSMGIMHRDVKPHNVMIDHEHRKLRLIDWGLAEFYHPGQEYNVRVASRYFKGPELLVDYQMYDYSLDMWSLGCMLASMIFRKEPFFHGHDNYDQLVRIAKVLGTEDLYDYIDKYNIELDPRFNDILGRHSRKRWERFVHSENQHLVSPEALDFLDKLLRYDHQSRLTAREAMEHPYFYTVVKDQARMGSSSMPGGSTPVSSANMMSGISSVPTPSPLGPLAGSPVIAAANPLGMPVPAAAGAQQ

Homo sapiens = species on record: Homo sapiens; experiment: Inhibition of PKA (unknown origin) assessed as residual activity at 50 uM relative to control; procedure, shortened: as §1
[11] = target: Proto-oncogene tyrosine-protein kinase Src (Homo sapiens) (UniProt P12931); experiment: Inhibition of cSRC (unknown origin) assessed as residual activity at 50 uM relative to control
Procedure, shortened: (§2)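 Profiling panel of 44 human kinases. ATP set to each kinase's Km. Run in duplicate; duplicates within 15–17% of each other.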

[12] = target: Hepatocyte growth factor receptor (Homo sapiens) (UniProt P08581); experiment: Inhibition of MET (unknown origin) assessed as residual activity at 50 uM relative to control; procedure, shortened: as §1
[13] = target: Mast/stem cell growth factor receptor Kit (Homo sapiens) (UniProt P10721); experiment: Inhibition of cKIT (unknown origin) assessed as residual activity at 50 uM relative to control; procedure, shortened: as §2
[14] = target: Muscle, skeletal receptor tyrosine-protein kinase (Homo sapiens) (UniProt O15146); experiment: Inhibition of MUSK (unknown origin) assessed as residual activity at 50 uM relative to control; procedure, shortened: as §1
[15] = target: Aurora kinase A (Homo sapiens) (UniProt O14965); experiment: Inhibition of aurora A (unknown origin) assessed as residual activity at 50 uM relative to control
[16] = target: Cyclin-dependent kinase 1/cyclin B1 (Homo sapiens) (UniProt P06493+P14635); experiment: Inhibition of CDK1/cyclin B (unknown origin) assessed as residual activity at 50 uM relative to control; format: protein-complex assay; procedure, shortened: as §1
[17] = target: Casein kinase II alpha/beta (Homo sapiens) (UniProt P67870+P68400); experiment: Inhibition of recombinant human GST-tagged CK2alpha2/CK2beta2 at 20 uM in presence of ATP and increasing CK2beta levels by radiometric kinase assay; format: protein-complex assay
Procedure, shortened: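 CK2α fixed at 150 nM and inhibitor fixed at 20 μM. CK2β was titrated at increasing concentrations and activity was read in the radiometric assay.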

[18] = target: Homeodomain-interacting protein kinase 3 (Homo sapiens) (UniProt Q9H422); experiment: Inhibition of HIPK3 (unknown origin) assessed as residual activity at 50 uM relative to control; procedure, shortened: as §1
[19] = target: Tyrosine-protein kinase Fyn (Homo sapiens) (UniProt P06241); experiment: Inhibition of FYN (unknown origin) assessed as residual activity at 50 uM relative to control; procedure, shortened: as §1
[20] = target: CDK6/cyclin D3 (Homo sapiens) (UniProt P30281+Q00534); experiment: Inhibition of CDK6/cyclin D3 (unknown origin) assessed as residual activity at 50 uM relative to control; format: protein-complex assay; procedure, shortened: as §1
[21] = target: Mitogen-activated protein kinase 1 (Homo sapiens) (UniProt P28482); experiment: Inhibition of MAPK1 (unknown origin) assessed as residual activity at 50 uM relative to control; procedure, shortened: as §1
[22] = target: Serine/threonine-protein kinase mTOR (Homo sapiens) (UniProt P42345); experiment: Inhibition of MTOR (unknown origin) assessed as residual activity at 50 uM relative to control; procedure, shortened: as §1
[23] = target: Tyrosine-protein kinase JAK2 (Homo sapiens) (UniProt O60674); experiment: Inhibition of JAK2 (unknown origin) assessed as residual activity at 50 uM relative to control; procedure, shortened: as §1
[24] = target: CDK2/Cyclin A2 (Homo sapiens) (UniProt P24941+P20248); experiment: Inhibition of CDK2/cyclin A (unknown origin) assessed as residual activity at 50 uM relative to control; format: protein-complex assay; procedure, shortened: as §1
[25] = target: Dual specificity tyrosine-phosphorylation-regulated kinase 2 (Homo sapiens) (UniProt Q92630); experiment: Inhibition of DYRK2 (unknown origin) assessed as residual activity at 50 uM relative to control; procedure, shortened: as §1
[26] = target: T1, Casein kinase II subunit alpha; experiment: Inhibition of CK2alpha (unknown origin) assessed as residual activity at 50 uM relative to control; procedure, shortened: as §1
Target sequence in this assay (P68400 whole entry, looked up): as the sequence (P68400 whole entry) above

[27] = target: Serine/threonine-protein kinase STK11 (Homo sapiens) (UniProt Q15831); experiment: Inhibition of LKB1 (unknown origin) assessed as residual activity at 50 uM relative to control; procedure, shortened: as §1
[28] = target: CDK9/cyclin T1 (Homo sapiens) (UniProt O60563+P50750); experiment: Inhibition of CDK9/cyclin T1 (unknown origin) assessed as residual activity at 50 uM relative to control; format: protein-complex assay; procedure, shortened: as §1
[29] = target: RAC-alpha serine/threonine-protein kinase (Homo sapiens) (UniProt P31749); experiment: Inhibition of PKBalpha (unknown origin) assessed as residual activity at 50 uM relative to control; procedure, shortened: as §2
[30] = target: Protein kinase C alpha type (Homo sapiens) (UniProt P17252); experiment: Inhibition of PKCalpha (unknown origin) assessed as residual activity at 50 uM relative to control; procedure, shortened: as §2
[31] = target: T1, Casein kinase II subunit alpha; experiment: Inhibition of recombinant human GST-tagged CK2alpha in presence of ATP by radiometric kinase assay
Target sequence in this assay (P68400 whole entry): as above

[32] = target: Inhibitor of nuclear factor kappa-B kinase subunit alpha (Homo sapiens) (UniProt O15111); experiment: Inhibition of IKKalpha (unknown origin) assessed as residual activity at 50 uM relative to control; procedure, shortened: as §1
[33] = target: Platelet-derived growth factor receptor alpha (Homo sapiens) (UniProt P16234); experiment: Inhibition of PDGFRalpha (unknown origin) assessed as residual activity at 50 uM relative to control; procedure, shortened: as §1

Tyrosine-protein kinase Lyn (Homo sapiens), sequence (P07948 2-512 limits assumed): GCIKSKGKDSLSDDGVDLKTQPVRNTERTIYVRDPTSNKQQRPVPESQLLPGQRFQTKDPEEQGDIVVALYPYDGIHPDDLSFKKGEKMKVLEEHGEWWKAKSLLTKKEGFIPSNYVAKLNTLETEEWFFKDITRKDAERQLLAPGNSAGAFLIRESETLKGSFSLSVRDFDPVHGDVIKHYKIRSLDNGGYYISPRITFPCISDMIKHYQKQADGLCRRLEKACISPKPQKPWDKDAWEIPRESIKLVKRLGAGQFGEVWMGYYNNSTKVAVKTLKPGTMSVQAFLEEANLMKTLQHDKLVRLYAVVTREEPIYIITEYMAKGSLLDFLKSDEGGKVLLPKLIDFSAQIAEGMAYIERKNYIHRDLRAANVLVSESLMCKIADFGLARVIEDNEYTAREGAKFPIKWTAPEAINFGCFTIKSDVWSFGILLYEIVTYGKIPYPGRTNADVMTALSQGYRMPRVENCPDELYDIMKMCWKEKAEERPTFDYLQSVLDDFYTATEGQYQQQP
Serine/threonine-protein kinase STK11 (Homo sapiens), sequence (Q15831 whole entry): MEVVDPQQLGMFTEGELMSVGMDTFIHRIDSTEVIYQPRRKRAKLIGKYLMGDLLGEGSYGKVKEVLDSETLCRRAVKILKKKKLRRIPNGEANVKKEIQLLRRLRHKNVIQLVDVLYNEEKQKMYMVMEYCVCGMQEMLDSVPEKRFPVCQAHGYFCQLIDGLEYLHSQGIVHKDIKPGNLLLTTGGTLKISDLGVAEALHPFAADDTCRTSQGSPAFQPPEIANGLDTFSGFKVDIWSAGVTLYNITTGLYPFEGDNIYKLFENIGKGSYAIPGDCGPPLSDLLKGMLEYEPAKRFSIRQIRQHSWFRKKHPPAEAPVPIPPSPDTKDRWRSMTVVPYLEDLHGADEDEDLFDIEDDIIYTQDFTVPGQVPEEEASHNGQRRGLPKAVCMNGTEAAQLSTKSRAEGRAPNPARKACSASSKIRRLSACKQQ
Epidermal growth factor receptor (Homo sapiens), sequence (P00533 whole entry): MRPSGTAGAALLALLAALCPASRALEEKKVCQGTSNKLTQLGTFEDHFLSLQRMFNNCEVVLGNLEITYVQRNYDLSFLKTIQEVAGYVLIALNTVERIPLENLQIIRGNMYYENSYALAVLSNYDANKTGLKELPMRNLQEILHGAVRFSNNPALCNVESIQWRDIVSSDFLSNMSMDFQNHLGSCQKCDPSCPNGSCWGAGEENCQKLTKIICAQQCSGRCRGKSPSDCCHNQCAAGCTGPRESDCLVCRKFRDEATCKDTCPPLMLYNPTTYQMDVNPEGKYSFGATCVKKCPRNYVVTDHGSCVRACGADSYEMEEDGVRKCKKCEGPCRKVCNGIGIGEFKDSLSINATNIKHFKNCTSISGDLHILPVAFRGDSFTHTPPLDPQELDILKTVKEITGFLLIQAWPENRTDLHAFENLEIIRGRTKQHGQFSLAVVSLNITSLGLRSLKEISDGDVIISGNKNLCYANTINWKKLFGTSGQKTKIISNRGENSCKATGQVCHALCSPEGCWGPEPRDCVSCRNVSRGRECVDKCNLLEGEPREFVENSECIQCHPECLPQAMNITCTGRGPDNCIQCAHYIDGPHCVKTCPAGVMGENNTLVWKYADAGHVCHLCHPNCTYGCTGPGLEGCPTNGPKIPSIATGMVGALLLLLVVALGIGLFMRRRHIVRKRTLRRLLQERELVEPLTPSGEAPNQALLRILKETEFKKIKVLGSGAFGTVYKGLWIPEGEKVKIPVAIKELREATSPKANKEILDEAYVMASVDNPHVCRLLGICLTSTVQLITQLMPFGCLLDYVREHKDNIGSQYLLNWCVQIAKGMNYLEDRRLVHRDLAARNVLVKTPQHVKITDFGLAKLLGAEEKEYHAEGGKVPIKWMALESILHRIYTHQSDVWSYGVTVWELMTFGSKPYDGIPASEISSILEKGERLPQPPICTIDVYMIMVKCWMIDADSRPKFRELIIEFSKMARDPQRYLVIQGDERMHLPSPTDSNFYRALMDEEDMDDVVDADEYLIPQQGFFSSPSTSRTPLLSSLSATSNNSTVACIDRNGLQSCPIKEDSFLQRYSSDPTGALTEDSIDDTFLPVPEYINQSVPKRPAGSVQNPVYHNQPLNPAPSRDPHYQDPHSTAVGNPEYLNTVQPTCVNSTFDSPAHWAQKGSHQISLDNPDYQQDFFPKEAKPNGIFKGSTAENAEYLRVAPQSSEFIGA
Casein kinase II alpha/beta (Homo sapiens), sequence (P67870 2-215 limits assumed): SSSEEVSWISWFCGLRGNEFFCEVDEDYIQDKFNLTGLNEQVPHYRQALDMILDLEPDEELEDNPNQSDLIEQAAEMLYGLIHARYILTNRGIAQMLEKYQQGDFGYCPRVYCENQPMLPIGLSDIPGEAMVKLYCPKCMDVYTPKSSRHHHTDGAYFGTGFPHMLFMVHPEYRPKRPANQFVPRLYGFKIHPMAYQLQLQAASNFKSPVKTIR
Casein kinase II alpha/beta (Homo sapiens), sequence (P68400 whole entry partner): as the sequence (P68400 whole entry) above
Tyrosine-protein kinase JAK2 (Homo sapiens), sequence (O60674 whole entry): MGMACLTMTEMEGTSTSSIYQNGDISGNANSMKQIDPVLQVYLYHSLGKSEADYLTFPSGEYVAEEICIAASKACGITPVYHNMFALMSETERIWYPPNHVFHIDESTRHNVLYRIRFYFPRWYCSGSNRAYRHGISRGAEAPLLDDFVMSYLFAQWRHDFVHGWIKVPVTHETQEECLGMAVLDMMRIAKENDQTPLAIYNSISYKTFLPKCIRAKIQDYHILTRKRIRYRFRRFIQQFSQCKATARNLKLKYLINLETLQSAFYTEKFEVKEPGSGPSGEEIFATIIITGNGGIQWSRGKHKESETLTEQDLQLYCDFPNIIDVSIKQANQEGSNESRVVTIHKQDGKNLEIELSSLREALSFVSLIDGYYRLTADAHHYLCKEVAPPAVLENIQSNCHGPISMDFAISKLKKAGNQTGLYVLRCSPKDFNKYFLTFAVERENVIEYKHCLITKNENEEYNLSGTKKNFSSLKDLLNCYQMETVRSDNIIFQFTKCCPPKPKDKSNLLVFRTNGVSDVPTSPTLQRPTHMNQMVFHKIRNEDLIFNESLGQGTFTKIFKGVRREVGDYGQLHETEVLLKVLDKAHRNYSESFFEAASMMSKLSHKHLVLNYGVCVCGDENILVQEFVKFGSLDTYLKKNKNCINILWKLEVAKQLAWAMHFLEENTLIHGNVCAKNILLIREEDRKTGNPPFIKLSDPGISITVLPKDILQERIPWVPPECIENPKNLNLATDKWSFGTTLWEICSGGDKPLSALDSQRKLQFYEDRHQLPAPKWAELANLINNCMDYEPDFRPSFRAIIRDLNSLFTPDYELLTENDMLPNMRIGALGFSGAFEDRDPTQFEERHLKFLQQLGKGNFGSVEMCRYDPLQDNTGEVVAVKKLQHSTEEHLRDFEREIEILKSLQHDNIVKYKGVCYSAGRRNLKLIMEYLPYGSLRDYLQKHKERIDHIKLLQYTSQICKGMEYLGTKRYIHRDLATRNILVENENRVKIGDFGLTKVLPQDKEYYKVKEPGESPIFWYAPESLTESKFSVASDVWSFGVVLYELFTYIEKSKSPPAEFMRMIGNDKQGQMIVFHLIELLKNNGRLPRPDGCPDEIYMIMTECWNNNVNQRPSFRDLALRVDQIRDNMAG
Glycogen synthase kinase-3 beta (Homo sapiens), sequence (P49841 whole entry, looked up): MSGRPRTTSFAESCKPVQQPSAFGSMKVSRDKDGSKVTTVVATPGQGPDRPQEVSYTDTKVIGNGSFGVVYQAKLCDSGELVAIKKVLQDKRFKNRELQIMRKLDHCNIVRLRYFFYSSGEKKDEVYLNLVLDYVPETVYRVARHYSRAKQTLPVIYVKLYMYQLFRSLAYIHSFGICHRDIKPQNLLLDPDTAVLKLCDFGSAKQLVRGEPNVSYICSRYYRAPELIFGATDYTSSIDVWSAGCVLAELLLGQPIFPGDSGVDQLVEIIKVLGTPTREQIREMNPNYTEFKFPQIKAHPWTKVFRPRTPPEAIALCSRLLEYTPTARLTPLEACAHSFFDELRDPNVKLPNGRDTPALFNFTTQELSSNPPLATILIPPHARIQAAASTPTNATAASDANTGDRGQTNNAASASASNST
Serine/threonine-protein kinase pim-1 (Homo sapiens), sequence (P11309 whole entry, looked up): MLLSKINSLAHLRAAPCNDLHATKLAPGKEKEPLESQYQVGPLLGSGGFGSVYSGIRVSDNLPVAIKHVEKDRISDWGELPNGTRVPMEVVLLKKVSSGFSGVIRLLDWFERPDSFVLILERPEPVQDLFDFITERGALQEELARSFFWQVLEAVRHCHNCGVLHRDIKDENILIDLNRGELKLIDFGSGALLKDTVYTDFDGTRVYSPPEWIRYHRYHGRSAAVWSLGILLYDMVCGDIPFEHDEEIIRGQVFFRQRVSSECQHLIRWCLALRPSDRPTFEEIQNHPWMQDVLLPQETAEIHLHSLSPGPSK

- Activity [1]: 97%
- Activity [2]: 104%
- Activity [3]: 26%
- Activity [4]: 102%
- Activity [5]: 89%
- Activity [6]: 79%
- Activity [7]: 97%
- Activity [8]: 101%
- Activity [9]: 46%
- Ki [10]: 1.6 µM
- Activity (Homo sapiens): 87%
- Activity [11]: 97%
- Activity [12]: 102%
- Activity [13]: 87%
- Activity [14]: 62%
- Activity [15]: 79%
- Activity [16]: 89%
- inhibition [17]: Active
- Activity [18]: 98%
- Activity [19]: 97%
- Activity [20]: 95%
- Activity [21]: 84%
- Activity [22]: 104%
- Activity [23]: 104%
- Activity [24]: 86%
- Activity [25]: 78%
- Activity [26]: 0%
- Activity [27]: 85%
- Activity [28]: 99%
- Activity [29]: 85%
- Activity [30]: 86%
- IC50 [31]: 7 µM
- Activity [32]: 103%
- Activity [33]: 65%
Compound: O=C(O)c1ccc(Nc2nc(-c3cccc([N+](=O)[O-])c3)cs2)cc1
